The test system of assay [1] is aPL from pool of plasma from 11 human patients. The assay can be described thus: surface plasmon resonance, aPL over immobilized biotinylated peptide. In kind it is binding. The note with it: shape of stabilization curves; Figures 3C, 3D, 4E. On the technique in general: In SPR one partner is held on a chip, and binding of the other changes the refractive index at the surface.

In a further assay the test system is aPL pool. As to the kind of experiment: custom immunoassay. The settings on record: coated on plate (10 μg/ml); aPL pool 1/10 dilution; n = 9. Type of assay: binding, human.
Assay [2] relates to aPL pool sera / IIa‐8.0‐biot‐2x. The assay can be described thus: inhibition of aPL binding to IIa‐8.0‐biot‐2x ELISA. Type of assay: biochemical, human. The note with it: preincubation 90 min, room temperature; 1, 10 and 100 μg/ml; n = 3–4; Figure 7A. The procedure, abridged:
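Pooled plasma from 11 APS patients (aPL pool sera) was preincubated for 90 min at room temperature with increasing concentrations (1, 10, 100) of monomeric peptide. It was then run in the anti-β2GP1 IgG ELISA on streptavidin-coated plates bearing the biotinylated dimeric peptide. Bound IgG was detected with anti-human secondary antibody (IRDye800CW or HRP) as fluorescence (AU) or A405. Mean ± SEM, n = 3–4.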
In general terms: In an ELISA, binding on a coated surface is turned into a signal by an enzyme label.

Consider VSRGGMRKKKKPLTG [Ib‐1‐biot], for which the “sustained interaction / stability of binding with aPL” value in assay [1] is given as “neither R39‐R43‐biot nor Ib‐1‐biot have sustained interaction with aPL”.

Take VSRGGMRKFICPLTG [R39‐R43]: the “ability to interact with aPL compared with β2GP1” value in the assay on aPL pool is recorded as “same ability to interact with aPL than β2GP1”. Besides, the “inhibition of aPL binding to IIa‐8.0‐biot‐2x, monomeric peptide” value in assay [2] was “failed to significantly inhibit”.
